Measured values: ChEMBL document CHEMBL2146434, “Synthesis and biological evaluation of new amino acid and dipeptide derivatives of neocryptolepine as anticancer agents” (J Med Chem, 2012)

Legend:
KB = test: Cytotoxicity against human KB cells after 72 hrs by SRB assay; format: functional, cell-based
[1] = test system: Lewis lung carcinoma cell line; test: Antineoplastic activity against mouse LLC cells xenografted in C57BL/6 mouse assessed as tumor growth inhibition at 30 mg/kg/day, ip administered on day 9 to day 12 of tumor implantation measured on day 16; format: functional; settings: route intraperitoneal, read-out: TGI
Outline: (§1)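 Mice bore Lewis lung carcinoma (LLC) inoculated subcutaneously and received test agents intraperitoneally at 15–50 mg kg⁻¹ day⁻¹ from day 9 or day 10. A single 100 mg/kg cyclophosphamide dose was the cytostatic control. Tumor growth was followed as the group median, and TGI% was calculated from medians versus untreated controls. Significance was tested by nonparametric Kruskal–Wallis multiple comparison, p < 0.05.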

[2] = test system: Lewis lung carcinoma cell line; test: Antineoplastic activity against mouse LLC cells xenografted in C57BL/6 mouse assessed as tumor growth inhibition at 30 mg/kg/day, ip administered on day 9 to day 12 of tumor implantation measured on day 14; format: functional; settings: route intraperitoneal, read-out: TGI; outline: as §1
[3] = Toxicity in human erythrocytes assessed as hemolysis at 0.3 mM after 30 mins by spectrophotometric analysis; format: cell-based, Erythrocyte; settings: read-out: Activity
Outline: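 Human erythrocyte suspension under isotonic conditions (pH 7.4, hematocrit 50%). Compound added across a concentration series and incubated 30 min at 37 °C before hemolysis was scored. Mean ± SD of three individual determinations. Statistics by Mann–Whitney U test, p < 0.05.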

MCF7 = test: Cytotoxicity against human MCF7 cells after 72 hrs by SRB assay; format: functional, cell-based; settings: MCF7, 72 h
Outline: (§2)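 IC50 is the compound concentration giving 50% inhibition of cell proliferation. It was determined on normal mouse BALB/3T3 fibroblasts and on human A549, MCF-7 and LoVo cancer lines, with doxorubicin hydrochloride and DiMIQ as reference compounds.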

[4] = Dissociation constant, pKa of the compound in PBS buffer at 5 uM at pH 2 to 10 by UV-spectrophotometric analysis; format: physicochemical
Outline: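 UV spectrophotometric titration at a final compound concentration of 5 μM. At this concentration the absorbance–concentration relationship stayed linear. pKa was read from spectral changes across pH.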

[5] = Octanol-water partition coefficient, log P of the compound in citric buffer at pH 2.5 by spectrophotometric analysis; format: physicochemical
Outline: (§3)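 Octanol–water partitioning, with log P defined as log(C_octanol/C_water). Compound in the aqueous phase was measured spectrophotometrically, and octanol content was obtained by subtracting the supernatant concentration from the total. Values are the mean of two independent experiments, each run in triplicate.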

Mus musculus [6] = test: Toxicity in C57BL/6 mouse xenografted with mouse LLC cells assessed as body weight loss at 30 mg/kg/day, sc administered on day 9 to day 12 of tumor implantation; format: organism-based; design: route subcutaneous; settings: in vivo
Outline: (§4)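 Mouse Lewis lung carcinoma (LLC) cells inoculated sc into mice. Daily dosing from day 9: 15 mg kg⁻¹ day⁻¹ through day 13 or 30 mg kg⁻¹ day⁻¹ through day 12; 25 or 50 mg kg⁻¹ day⁻¹ through day 13. Route is given as ip in tables and text but sc in figure legends. Body weight monitored for loss alongside tumor growth. Single 100 mg/kg cyclophosphamide dose as cytostatic control.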

[7] = Solubility of the compound in water; format: physicochemical; settings: buffer
[8] = test system: Lewis lung carcinoma cell line; test: Antineoplastic activity against mouse LLC cells xenografted in C57BL/6 mouse assessed as tumor growth inhibition at 15 mg/kg/day, ip administered on day 9 to day 13 of tumor implantation measured on day 23; format: functional; settings: route intraperitoneal, read-out: TGI; outline: as §1
Mus musculus [9] = test: Toxicity in C57BL/6 mouse xenografted with mouse LLC cells at 30 mg/kg/day, ip administered on day 9 to day 12 of tumor implantation; format: organism-based; design: route intraperitoneal; settings: in vivo; outline: as §4
[10] = test system: Lewis lung carcinoma cell line; test: Antineoplastic activity against mouse LLC cells xenografted in C57BL/6 mouse assessed as tumor growth inhibition at 30 mg/kg/day, ip administered on day 9 to day 12 of tumor implantation measured on day 11; format: functional; settings: route intraperitoneal, read-out: TGI; outline: as §1
[11] = test system: Lewis lung carcinoma cell line; test: Antineoplastic activity against mouse LLC cells xenografted in C57BL/6 mouse assessed as tumor growth inhibition at 15 mg/kg/day, ip administered on day 9 to day 13 of tumor implantation measured on day 11; format: functional; settings: route intraperitoneal, read-out: TGI; outline: as §1
Mus musculus [12] = test: Toxicity in C57BL/6 mouse xenografted with mouse LLC cells at 15 mg/kg/day, ip administered on day 9 to day 13 of tumor implantation; format: organism-based; design: route intraperitoneal; settings: in vivo; outline: as §4
[13] = Ratio of IC50 for compound to ratio of IC50 for DiMIQ for BALB mouse 3T3 cells; format: cell-based; settings: read-out: Ratio IC50
Mus musculus [14] = test: Toxicity in C57BL/6 mouse xenografted with mouse LLC cells assessed as body weight loss at 50 mg/kg/day, sc administered on day 9 to day 13 of tumor implantation; format: organism-based; design: route subcutaneous; settings: in vivo; outline: as §4
Mus musculus [15] = test: Toxicity in C57BL/6 mouse xenografted with mouse LLC cells assessed as body weight loss at 15 mg/kg/day, sc administered on day 9 to day 13 of tumor implantation; format: organism-based; design: route subcutaneous; settings: in vivo
Outline: (§5)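 Body weight was tracked in C57BL/6 mice bearing subcutaneously inoculated LLC during therapy given daily from day 9 to day 13. A single 100 mg/kg dose of cyclophosphamide served as the cytostatic control group.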

[16] = test system: Lewis lung carcinoma cell line; test: Antineoplastic activity against mouse LLC cells xenografted in C57BL/6 mouse assessed as tumor growth inhibition at 15 mg/kg/day, ip administered on day 9 to day 13 of tumor implantation measured on day 16; format: functional; settings: route intraperitoneal, read-out: TGI; outline: as §1
[17] = test system: Lewis lung carcinoma cell line; test: Antineoplastic activity against mouse LLC cells xenografted in C57BL/6 mouse assessed as tumor growth inhibition at 15 mg/kg/day, ip administered on day 9 to day 13 of tumor implantation measured on day 14; format: functional; settings: route intraperitoneal, read-out: TGI; outline: as §1
[18] = test system: Lewis lung carcinoma cell line; test: Antineoplastic activity against mouse LLC cells xenografted in C57BL/6 mouse assessed as tumor growth inhibition at 30 mg/kg/day, ip administered on day 9 to day 12 of tumor implantation measured on day 18; format: functional; settings: route intraperitoneal, read-out: TGI; outline: as §1
[19] = test system: Lewis lung carcinoma cell line; test: Antineoplastic activity against mouse LLC cells xenografted in C57BL/6 mouse assessed as tumor growth inhibition at 30 mg/kg/day, ip administered on day 9 to day 12 of tumor implantation measured on day 21; format: functional; settings: route intraperitoneal, read-out: TGI; outline: as §1
[20] = test system: Lewis lung carcinoma cell line; test: Antineoplastic activity against mouse LLC cells xenografted in C57BL/6 mouse assessed as tumor growth inhibition at 15 mg/kg/day, ip administered on day 9 to day 13 of tumor implantation measured on day 21; format: functional; settings: route intraperitoneal, read-out: TGI; outline: as §1
A549 = test: Cytotoxicity against human A549 cells after 72 hrs by SRB assay; format: functional, cell-based; settings: A549, 72 h; outline: as §2
[21] = Octanol-water partition coefficient, log P of the compound in PBS buffer at pH 7.4 by spectrophotometric analysis; format: physicochemical; outline: as §3
LoVo = test: Cytotoxicity against human LoVo cells after 72 hrs by SRB assay; format: functional, cell-based; outline: as §2
Mus musculus [22] = test: Toxicity in C57BL/6 mouse xenografted with mouse LLC cells assessed as body weight loss at 15 mg/kg/day, ip administered on day 9 to day 13 of tumor implantation; format: organism-based; design: route intraperitoneal; settings: in vivo; outline: as §5
[23] = test system: Lewis lung carcinoma cell line; test: Antineoplastic activity against mouse LLC cells xenografted in C57BL/6 mouse assessed as tumor growth inhibition at 30 mg/kg/day, ip administered on day 9 to day 12 of tumor implantation measured on day 23; format: functional; settings: route intraperitoneal, read-out: TGI; outline: as §1
Mus musculus [24] = test: Toxicity in C57BL/6 mouse xenografted with mouse LLC cells assessed as body weight loss at 30 mg/kg/day, ip administered on day 9 to day 12 of tumor implantation; format: organism-based; design: route intraperitoneal; settings: in vivo; outline: as §4
[25] = test system: Lewis lung carcinoma cell line; test: Antineoplastic activity against mouse LLC cells xenografted in C57BL/6 mouse assessed as tumor growth inhibition at 15 mg/kg/day, ip administered on day 9 to day 13 of tumor implantation measured on day 18; format: functional; settings: route intraperitoneal, read-out: TGI; outline: as §1

## Cc1c2ccccc2nc2c1c1cc(NC(=O)[C@@H]3CCCN3)ccc1n2C
KB
  IC50: 4390 nM

## Cc1c2c3cc(NC(=O)CN)ccc3nc-2n(C)c2ccccc12.Cl.Cl
[1]
  inhibition in vivo at 30 mg/kg/day: 55.3%
[2]
  inhibition in vivo at 30 mg/kg/day: 54.7%
[3]
  hemolysis at 0.5 h, 300 µM: 42.5%
MCF7
  IC50: 1450 nM
[4]
  pKa at 5 µM: 7.2
[5]
  logP: -1.9
Mus musculus [6]
  Activity: <= 15%
[7]
  solubility: soluble
[8]
  inhibition in vivo at 15 mg/kg/day: 25.8%
Mus musculus [9]
  Activity: Toxic
[10]
  inhibition in vivo at 30 mg/kg/day: 50.1%
[11]
  inhibition in vivo at 15 mg/kg/day: 42.4%
Mus musculus [12]
  Activity: Toxic
[13]
  selectivity ratio: 5
Mus musculus [14]
  Activity: <= 15%
Mus musculus [15]
  Activity: <= 15%
[16]
  inhibition in vivo at 15 mg/kg/day: 23.9%
[17]
  inhibition in vivo at 15 mg/kg/day: 47.4%
[18]
  inhibition in vivo at 30 mg/kg/day: 14.3%
[19]
  inhibition in vivo at 30 mg/kg/day: 13.5%
[20]
  inhibition in vivo at 15 mg/kg/day: 26.1%
A549
  IC50: 1310 nM
[21]
  logD: 0.6
LoVo
  IC50: 880 nM
Mus musculus [22]
  Activity: <= 15%
[23]
  inhibition in vivo at 30 mg/kg/day: 19.7%
KB
  IC50: 670 nM
Mus musculus [24]
  Activity: <= 15%
[25]
  inhibition in vivo at 15 mg/kg/day: 0%

## Cc1c2ccccc2nc2c1c1cc(NC(=O)[C@@H](N)CO)ccc1n2C
KB
  IC50: 5960 nM

## Cc1c2c3cc(NC(=O)[C@@H]4CCCN4)ccc3nc-2n(C)c2ccccc12.Cl.Cl
[1]
  inhibition in vivo at 30 mg/kg/day: 75.8%
[2]
  inhibition in vivo at 30 mg/kg/day: 74%
MCF7
  IC50: 820 nM
[4]
  pKa at 5 µM: 7.2
[5]
  logP: -1.9
Mus musculus [6]
  Activity: <= 15%
[7]
  solubility: soluble
[8]
  inhibition in vivo at 15 mg/kg/day: 24.6%
Mus musculus [9]
  Activity: Toxic
[10]
  inhibition in vivo at 30 mg/kg/day: 61.2%
[11]
  inhibition in vivo at 15 mg/kg/day: 42%
Mus musculus [12]
  Activity: Toxic
[13]
  selectivity ratio: 5
Mus musculus [14]
  Activity: <= 15%
Mus musculus [15]
  Activity: <= 15%
[16]
  inhibition in vivo at 15 mg/kg/day: 47.7%
[17]
  inhibition in vivo at 15 mg/kg/day: 42.6%
[18]
  inhibition in vivo at 30 mg/kg/day: 50%
[19]
  inhibition in vivo at 30 mg/kg/day: 37.9%
[20]
  inhibition in vivo at 15 mg/kg/day: 0%
A549
  IC50: 480 nM
[21]
  logD: 1.4
LoVo
  IC50: 810 nM
Mus musculus [22]
  Activity: <= 15%
[23]
  inhibition in vivo at 30 mg/kg/day: 41.1%
KB
  IC50: 420 nM
Mus musculus [24]
  Activity: <= 15%
[25]
  inhibition in vivo at 15 mg/kg/day: 8.38%

## Cc1c2ccccc2nc2c1c1cc(NC(=O)[C@@H](N)Cc3cnc[nH]3)ccc1n2C
KB
  IC50: 5960 nM

## Cc1c2c3cc(NC(=O)[C@H](N)Cc4cnc[nH]4)ccc3nc-2n(C)c2ccccc12.Cl
[7]
  solubility: soluble
KB
  IC50: 4850 nM
